Measured values gathered from unrelated publications.
Lines come from different studies, so protocols differ.
Target: Mitogen-activated protein kinase kinase kinase 6 (MAP3K6, Homo sapiens, UniProt O95382)
One construct used (O95382 1-1288): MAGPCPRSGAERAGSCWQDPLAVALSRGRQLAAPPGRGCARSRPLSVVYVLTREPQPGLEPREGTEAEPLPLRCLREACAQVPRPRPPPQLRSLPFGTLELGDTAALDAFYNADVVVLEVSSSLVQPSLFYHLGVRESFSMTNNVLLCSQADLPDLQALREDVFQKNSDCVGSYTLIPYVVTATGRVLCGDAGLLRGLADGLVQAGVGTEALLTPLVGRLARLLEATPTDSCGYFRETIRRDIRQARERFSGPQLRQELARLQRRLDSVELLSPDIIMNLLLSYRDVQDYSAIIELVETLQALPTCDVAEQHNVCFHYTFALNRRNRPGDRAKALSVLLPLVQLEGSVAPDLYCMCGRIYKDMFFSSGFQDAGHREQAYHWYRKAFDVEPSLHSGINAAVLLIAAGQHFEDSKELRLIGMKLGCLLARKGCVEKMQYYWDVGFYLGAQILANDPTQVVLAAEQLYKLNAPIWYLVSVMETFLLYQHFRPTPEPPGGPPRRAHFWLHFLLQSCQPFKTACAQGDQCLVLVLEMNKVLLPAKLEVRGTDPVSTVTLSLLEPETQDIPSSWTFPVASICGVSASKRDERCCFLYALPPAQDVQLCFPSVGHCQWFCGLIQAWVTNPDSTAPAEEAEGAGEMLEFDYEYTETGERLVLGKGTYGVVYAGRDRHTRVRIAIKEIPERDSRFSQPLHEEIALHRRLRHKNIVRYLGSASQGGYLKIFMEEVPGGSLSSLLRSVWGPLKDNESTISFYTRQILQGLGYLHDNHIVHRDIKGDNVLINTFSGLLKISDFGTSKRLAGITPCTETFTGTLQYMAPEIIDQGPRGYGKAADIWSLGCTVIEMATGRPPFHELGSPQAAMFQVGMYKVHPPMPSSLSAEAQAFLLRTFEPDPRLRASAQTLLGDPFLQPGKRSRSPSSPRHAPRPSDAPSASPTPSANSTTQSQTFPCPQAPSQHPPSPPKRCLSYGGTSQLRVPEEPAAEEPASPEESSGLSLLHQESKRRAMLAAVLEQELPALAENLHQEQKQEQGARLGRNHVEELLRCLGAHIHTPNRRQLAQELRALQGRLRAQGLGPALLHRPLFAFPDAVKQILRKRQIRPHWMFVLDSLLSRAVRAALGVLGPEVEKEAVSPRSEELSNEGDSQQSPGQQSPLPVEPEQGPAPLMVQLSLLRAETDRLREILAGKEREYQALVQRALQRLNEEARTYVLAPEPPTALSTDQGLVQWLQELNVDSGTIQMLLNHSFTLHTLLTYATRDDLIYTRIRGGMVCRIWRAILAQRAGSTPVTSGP

SMILES	observed	method	tested at	remaining binding
CN(C)c1nccc(-c2cnc3ncccn23)n1	binding	–	1 µM	67%
COc1cnc(Nc2cccc(S(N)(=O)=O)c2)nc1N1CCN(c2ccccc2)C(=O)C1	binding	competition with immobilised ligand	1 µM	84%
CCN1CCN(Cc2ccc(C(=O)Nc3ccc(C)c(Oc4ccc5c(c4)CC(=O)N5)c3)cc2C(F)(F)F)CC1	binding	competition with immobilised ligand	1 µM	100%
C[C@@H](c1ccc(-n2cnc3c(N)ncnc32)cc1)N1CCc2nn(C)c(Cc3ccccc3)c2C1=O	binding	competition with immobilised ligand	0.1 µM	67%
Cc1cc(C)c(-n2ccn3nc(-c4cccnc4)cc23)cc1NC(=O)c1cc(C#N)cc(S(F)(F)(F)(F)F)c1	cell-free assay	competition with immobilised ligand	0.1 µM	100%
O=C(c1ccc(Nc2ncc(Cl)c(-c3ccc(Cl)s3)n2)cc1)N1CCC(N2CCCC2)CC1	binding	competition with immobilised ligand	1 µM	66%
CC1CCCN1c1nccc(-c2cnn3ncccc23)n1 (stereo not shown)	binding	–	1 µM	100%
CNC(=O)Nc1ccc2c(c1)CC[C@@]21OC(=O)N(CC(=O)N(Cc2ccc(F)cc2)[C@@H](C)C(F)(F)F)C1=O	cell-free assay	competition with immobilised ligand	1 µM	86%
c1cncc(-c2cccc(Nc3nccc(NC4CCCCC4)n3)c2)c1	binding	competition with immobilised ligand	10 µM	100%
CN(C)c1ncc(F)c(-c2cnn3ncccc23)n1	binding	–	1 µM	97%
O=C(NCCCN1CCOCC1)c1ccc(Nc2ncc(Cl)c(-c3ccc(Cl)s3)n2)cc1	binding	competition with immobilised ligand	1 µM	83%
CCCOc1ccc([C@@H]2[C@@H](C(=O)O)[C@H](c3ccc4c(c3)OCO4)CN2CC(=O)Nc2c(CC)cccc2CC)cc1	cell-free assay	competition with immobilised ligand	1 µM	77%
COc1ncc2cc3ccccc3nc2c1C#N	cell-free assay	competition with immobilised ligand	5 µM	100%
CN(C)c1nccc(-c2cnn3ncccc23)n1	binding	–	1 µM	74%
COc1ccc2cc(OCC3(C(=O)O)CN(C(=O)c4ccc(F)cc4)C3)ccc2c1	cell-free assay	competition with immobilised ligand	1 µM	95%
O=C(c1ccc(Nc2nccc(-c3cc4ccccc4s3)n2)cc1)N1CCC(N2CCCC2)CC1	binding	competition with immobilised ligand	1 µM	91%
CCS(=O)(=O)c1cc2cc(C[C@@](O)(CC(C)(C)c3ccc(F)cc3C(N)=O)C(F)(F)F)[nH]c2cn1	cell-free assay	competition with immobilised ligand	1 µM	100%
C=CC(=O)N1CCC(C(=O)NCC(=O)N2CCN(c3nc(-c4cnc(N)nc4C(F)F)nc(N4CCOCC4)n3)CC2)CC1	binding	competition with immobilised ligand	1 µM	100%
N[C@@H]1CCN(c2nccc(-c3cnn4ncccc34)n2)C1	binding	–	1 µM	57%
O=C(Nc1c[nH]nc1C(=O)NC1CCNCC1)c1cc(F)cc(F)c1	binding	competition with immobilised ligand	1 µM	84%
CS(=O)(=O)N1CCCC(NC(=O)[C@H](CCC2CCCCC2)NC(=O)c2ccc(CNC(=O)c3cnc4ccccn34)cc2)C1 (stereo partly shown)	cell-free assay	competition with immobilised ligand	0.1 µM	100%
C[C@H]1CCN(c2nccc(-c3cnn4ncccc34)n2)C1	binding	–	1 µM	57%
